According to ChEMBL document CHEMBL4130618, “Paralithocins, Antimicrobial Peptides with Unusual Disulfide Connectivity from the Red King Crab, Paralithodes camtschaticus” (2018):
≈ marks a conversion by molar mass, not a printed value.

Legend:
Format in all cases: functional
[1] = system: Staphylococcus aureus; assay: Antibacterial activity against Staphylococcus aureus ATCC 9144 measured after 24 hrs; conditions: ATCC 9144, 24 h
In short: (§1)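 Purified native peptide in 2-fold serial dilutions in double-distilled water (1.6–100 μM). 50 μL was mixed with an equal volume of actively growing bacteria (5 × 10^3 cells/well) in Mueller Hinton broth and incubated 24 h at 37 °C. Growth was followed by OD. MIC is the lowest concentration giving OD <50% of the water growth control, read at control OD ≈0.3.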

[2] = system: Pseudomonas aeruginosa; assay: Antibacterial activity against Pseudomonas aeruginosa […] measured after 24 hrs; in short: as §1
[3] = system: Carnobacterium mobile; assay: Antibacterial activity against Carnobacterium mobile measured after 72 hrs
In short: (§2)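 Carnobacteria were grown in modified tryptic soy broth with 5% glucose and 2% NaCl. 2-fold peptide dilutions in double-distilled water (1.6–100 μM, up to 200 μM for selected marine strains), 50 μL mixed 1:1 with growing cells (5 × 10^3/well), incubated 72 h at 12 °C. MIC is the lowest concentration with OD below 50% of the water growth control.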

[4] = system: Yersinia ruckeri; assay: Antibacterial activity against Yersinia ruckeri CCUG 14190 measured after 72 hrs; conditions: CCUG 14190, 72 h
In short: (§3)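 Marine strains were grown in Mueller Hinton broth. Peptide in 2-fold dilutions in double-distilled water (1.6–100 μM, up to 200 μM for selected marine strains), 50 μL plus an equal volume of growing bacteria at 5 × 10^3 cells/well, 72 h at 12 °C. OD was monitored. MIC is the lowest concentration giving OD <50% of the water growth control.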

[5] = system: Carnobacterium divergens; assay: Antibacterial activity against Carnobacterium divergens measured after 72 hrs; in short: as §2
[6] = system: Vibrio anguillarum; assay: Antibacterial activity against Listonella anguillarum AL104 measured after 72 hrs; conditions: AL104, 72 h; in short: as §3
[7] = system: Escherichia coli; assay: Antibacterial activity against Escherichia coli ATCC 25922 measured after 24 hrs; conditions: ATCC 25922, 24 h; in short: as §1
[8] = system: Carnobacterium funditum; assay: Antibacterial activity against Carnobacterium funditum CCUG 34644 measured after 72 hrs; conditions: CCUG 34644, 72 h; in short: as §2
[9] = system: Aeromonas salmonicida; assay: Antibacterial activity against Aeromonas salmonicida AL2020 measured after 72 hrs; conditions: AL2020, 72 h; in short: as §3
[10] = system: Corynebacterium glutamicum; assay: Antibacterial activity against Corynebacterium glutamicum ATCC 13032 measured after 24 hrs; conditions: ATCC 13032, 24 h; in short: as §1
[11] = system: Carnobacterium maltaromaticum; assay: Antibacterial activity against Carnobacterium maltaromaticum CCUG 34645 measured after 72 hrs; conditions: CCUG 34645, 72 h; in short: as §2

MIC [1] [µM]	MIC [2] [µM]	MIC [3] [µM]	MIC [4] [µM]	MIC [5] [µM]	MIC [6] [µM]	MIC [7] [µM]	MIC [8] [µM]	MIC [9] [µM]	MIC [10] [µM]	MIC [11] [µM]	Molecule
> 100	> 100	100 (≈ 408 µg/mL)	> 100	200 (≈ 816 µg/mL)	> 100	> 100	200 (≈ 816 µg/mL)	200 (≈ 816 µg/mL)	50 (≈ 204 µg/mL)	200 (≈ 816 µg/mL)	CC[C@H](C)[C@@H]1NC(=O)[C@H](CO)NC(=O)[C@H](CO)NC(=O)[C@@H](NC(=O)[C@H](CO)NC(=O)[C@@H]2CCCN2C(=O)[C@H](CCC(N)=O)NC(=O)[C@H](CCC(N)=O)NC(=O)[C@@H](N)Cc2c[nH]c3ccccc23)CSSC[C@@H](C(=O)N[C@@H](CCCNC(=N)N)C(=O)N[C@@H](CCCNC(=N)N)C(=O)NCC(=O)N2CCC[C@H]2C(=O)N[C@H](C(=O)N[C@@H](Cc2ccc(O)cc2)C(=O)O)[C@@H](C)CC)NC(=O)[C@H](CO)NC(=O)[C@H](C)NC(=O)[C@@H]2CSSC[C@H]3NC(=O)[C@H](C)NC(=O)[C@H](CO)NC(=O)[C@H](CCCCN)NC(=O)CNC(=O)[C@@H]4CSSC[C@H](NC(=O)[C@H](CCCNC(=N)N)NC(=O)CNC(=O)[C@H](CO)NC(=O)[C@H](Cc5ccc(O)cc5)NC(=O)[C@H](CO)NC(=O)[C@H]([C@@H](C)CC)NC3=O)C(=O)NCC(=O)N[C@@H](CSSC[C@H](NC1=O)C(=O)N[C@@H](CC(=O)O)C(=O)N[C@@H](Cc1ccc(O)cc1)C(=O)N[C@@H](CO)C(=O)N4)C(=O)N2
100	1.6	6.3	0.8	25	1.6	1.6	25	3.1	1.6	50	H-SWLSKTAKKLENSAKKRISEGIAIAIQGGPR-OH
